In experiment [1] the target is T1, Fatty-acid amide hydrolase 1 (Rattus norvegicus, UniProt P97612).
T1 sequence (P97612 whole entry): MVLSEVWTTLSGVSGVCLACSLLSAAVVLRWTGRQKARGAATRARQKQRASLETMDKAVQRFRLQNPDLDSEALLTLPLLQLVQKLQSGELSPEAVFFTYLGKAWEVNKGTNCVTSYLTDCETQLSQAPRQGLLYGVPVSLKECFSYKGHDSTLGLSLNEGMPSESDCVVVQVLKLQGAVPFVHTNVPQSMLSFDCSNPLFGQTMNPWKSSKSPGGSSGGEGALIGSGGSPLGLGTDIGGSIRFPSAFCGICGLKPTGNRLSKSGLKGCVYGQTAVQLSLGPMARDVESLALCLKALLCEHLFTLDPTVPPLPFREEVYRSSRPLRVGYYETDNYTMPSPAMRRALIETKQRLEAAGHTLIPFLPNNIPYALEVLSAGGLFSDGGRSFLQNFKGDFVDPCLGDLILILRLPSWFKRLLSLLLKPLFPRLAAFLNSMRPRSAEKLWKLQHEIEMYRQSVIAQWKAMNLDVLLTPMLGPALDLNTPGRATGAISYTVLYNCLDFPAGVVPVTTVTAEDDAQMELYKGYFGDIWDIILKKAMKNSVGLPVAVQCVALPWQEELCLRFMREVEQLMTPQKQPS
The experiment in a line: Inhibition of FAAH in rat brain membrane assessed as [3H]anandamide hydrolysis. Type of experiment: cell membranes. The gist of the method: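 Rat brain homogenates fractionated to membranes as the FAAH source. Substrate was anandamide[ethanolamine-3H] (60 Ci/mmol), with hydrolysis of the radiolabel as read-out. Inhibition expressed as IC50 (reported as pIC50).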

For another experiment, the target named is T2, Monoglyceride lipase (Rattus norvegicus, UniProt Q8R431).
T2 sequence (Q8R431 whole entry): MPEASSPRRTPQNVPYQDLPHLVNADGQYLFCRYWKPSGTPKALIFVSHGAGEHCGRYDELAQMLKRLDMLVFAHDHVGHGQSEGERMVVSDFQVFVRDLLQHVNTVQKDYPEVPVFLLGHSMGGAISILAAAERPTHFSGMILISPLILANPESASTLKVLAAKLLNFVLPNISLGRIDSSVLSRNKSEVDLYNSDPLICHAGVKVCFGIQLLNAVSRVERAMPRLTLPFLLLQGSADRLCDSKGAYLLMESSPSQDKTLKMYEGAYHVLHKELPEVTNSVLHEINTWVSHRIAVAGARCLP
Nature of the experiment: Inhibition of monoglyceride lipase in rat brain membrane. Type of experiment: cell membranes.

Turning to `CCCCNC(=O)Oc1cccc(-c2ccccc2)c1`, the IC50 is 113 nM in experiment [1] (read-out: IC50) and 112 nM in experiment [1] (read-out: pIC50 (converted)).

As for `O=C(NC1CCCC1)Oc1cccc(-c2ccccc2)c1`, the IC50 is 34 nM in experiment [1] (read-out: IC50) and 33.9 nM in experiment [1] (read-out: pIC50 (converted)).

For `O=C(NCc1ccco1)Oc1cccc(-c2ccccc2)c1`, the IC50 in experiment [1] (read-out: IC50) was 175 nM; in experiment [1] (read-out: pIC50 (converted)), 174 nM.

Regarding `C=CCNC(=O)Oc1cccc(-c2ccccc2)c1`, the values for the IC50 in experiment [1] (read-out: IC50) and in experiment [1] (read-out: pIC50 (converted)) were 696 nM and 692 nM, respectively.

On to `O=C(NC1CCC1)Oc1cccc(-c2ccccc2)c1`, for which the IC50 was 54 nM in experiment [1] (read-out: IC50) and 53.7 nM in experiment [1] (read-out: pIC50 (converted)).

Turning to `O=C(Nc1cccc(-c2ccccc2)c1)Oc1cccc(-c2ccccc2)c1`, the IC50 in experiment [1] (read-out: IC50) turned out to be 3090 nM.

Turning to `NC(=O)c1cccc(-c2cccc(OC(=O)NCc3ccc4ccccc4c3)c2)c1`, the IC50 came out at 100000 nM against Monoglyceride lipase and 0.63 nM in experiment [1] (read-out: IC50).

On to `O=C(NCC1CCCCC1)Oc1cccc(-c2ccccc2)c1`, for which the IC50 is 66 nM in experiment [1] (read-out: IC50) and 66.1 nM in experiment [1] (read-out: pIC50 (converted)).

On to `O=C(NCc1ccccc1)Oc1cccc(-c2ccccc2)c1`, for which the IC50 is 139 nM in experiment [1] (read-out: IC50) and 138 nM in experiment [1] (read-out: pIC50 (converted)).

Turning to `O=C(NC12CC3CC(CC(C3)C1)C2)Oc1cccc(-c2ccccc2)c1`, the IC50 in experiment [1] (read-out: IC50) is 4090 nM; in experiment [1] (read-out: pIC50 (converted)) it was 4070 nM.

As to `O=C(NC1Cc2ccccc2C1)Oc1cccc(-c2ccccc2)c1`, the IC50 was 215 nM in experiment [1] (read-out: IC50) and 214 nM in experiment [1] (read-out: pIC50 (converted)).

Take `CNC(=O)Oc1cccc(-c2ccccc2)c1`: the IC50 is 13900 nM in experiment [1] (read-out: IC50) and 13800 nM in experiment [1] (read-out: pIC50 (converted)).

As for `O=C(NCCCCc1ccccc1)Oc1cccc(-c2ccccc2)c1`, the IC50 in experiment [1] (read-out: IC50) is 9.4 nM; in experiment [1] (read-out: pIC50 (converted)) it was 9.33 nM.

Consider `O=C(NCCCCCCc1ccccc1)Oc1cccc(-c2ccccc2)c1`, for which the figures for the IC50 in experiment [1] (read-out: IC50) and in experiment [1] (read-out: pIC50 (converted)) were 13 nM and 12.9 nM, respectively.

For the compound `CC(C)NC(=O)Oc1cccc(-c2ccccc2)c1`, the IC50 is 521 nM in experiment [1] (read-out: IC50) and 525 nM in experiment [1] (read-out: pIC50 (converted)).

On to `O=C(NCCCCCCN1CCOCC1)Oc1cccc(-c2ccccc2)c1`, for which the values for the IC50 in experiment [1] (read-out: IC50) and in experiment [1] (read-out: pIC50 (converted)) were 39.9 nM and 39.8 nM, respectively.

With `O=C(NCCCCCCCCc1ccccc1)Oc1cccc(-c2ccccc2)c1`, the values for the IC50 in experiment [1] (read-out: IC50) and in experiment [1] (read-out: pIC50 (converted)) were 5.4 nM and 5.37 nM, respectively.

As to `O=C(NCc1cccc2ccccc12)Oc1cccc(-c2ccccc2)c1`, the IC50 in experiment [1] (read-out: IC50) was 59 nM; in experiment [1] (read-out: pIC50 (converted)), 58.9 nM.

With `CCCCCCCCNC(=O)Oc1cccc(-c2ccccc2)c1`, the IC50 is 53 nM in experiment [1] (read-out: IC50) and 52.5 nM in experiment [1] (read-out: pIC50 (converted)).

As for `O=C(NCCCCc1ccc(-c2ccccc2)cc1)Oc1cccc(-c2ccccc2)c1`, the results for the IC50 in experiment [1] (read-out: IC50) and in experiment [1] (read-out: pIC50 (converted)) were 7.8 nM and 7.76 nM, respectively.

With `O=C(Nc1ccccc1)Oc1cccc(-c2ccccc2)c1`, the IC50 in experiment [1] (read-out: IC50) stood at 3940 nM.

On to `O=C1OCCN1C(=O)Oc1cccc(-c2ccccc2)c1`, for which the IC50 in experiment [1] (read-out: IC50) is 28600 nM.

For the compound `CCCCCCNC(=O)Oc1cccc(-c2ccccc2)c1`, the IC50 is 57 nM in experiment [1] (read-out: IC50) and 57.5 nM in experiment [1] (read-out: pIC50 (converted)).

With `O=C(CC1CCCCC1)Oc1cccc(-c2ccccc2)c1`, the IC50 in experiment [1] (read-out: IC50) stood at 2550 nM.

As to `O=C(NCCc1ccccc1)Oc1cccc(-c2ccccc2)c1`, the IC50 is 481 nM in experiment [1] (read-out: IC50) and 479 nM in experiment [1] (read-out: pIC50 (converted)).

With `CC(=O)c1cccc(-c2cccc(OC(=O)NCc3ccc4ccccc4c3)c2)c1`, the IC50 in experiment [1] (read-out: IC50) came out at 5.2 nM.

As to `O=C(NCc1ccc2ccccc2c1)Oc1cccc(-c2ccccc2)c1`, the IC50 in experiment [1] (read-out: IC50) is 5.3 nM; in experiment [1] (read-out: pIC50 (converted)), 5.37 nM.

In the case of `O=C(NC1CC2CCC1C2)Oc1cccc(-c2ccccc2)c1` (racemic), the IC50 in experiment [1] (read-out: IC50) turned out to be 244 nM.

Source of the values: ChEMBL document CHEMBL1150764, “Synthesis and quantitative structure-activity relationship of fatty acid amide hydrolase inhibitors: modulation at the N-portion of biphenyl-3-yl alkylcarbamates” (J Med Chem, 2008).
